In general, IC50 refers to the concentration needed to halve the response being measured.

Sequence of Integrin alpha-IIb/beta-3 (P05106 27-788 limits assumed): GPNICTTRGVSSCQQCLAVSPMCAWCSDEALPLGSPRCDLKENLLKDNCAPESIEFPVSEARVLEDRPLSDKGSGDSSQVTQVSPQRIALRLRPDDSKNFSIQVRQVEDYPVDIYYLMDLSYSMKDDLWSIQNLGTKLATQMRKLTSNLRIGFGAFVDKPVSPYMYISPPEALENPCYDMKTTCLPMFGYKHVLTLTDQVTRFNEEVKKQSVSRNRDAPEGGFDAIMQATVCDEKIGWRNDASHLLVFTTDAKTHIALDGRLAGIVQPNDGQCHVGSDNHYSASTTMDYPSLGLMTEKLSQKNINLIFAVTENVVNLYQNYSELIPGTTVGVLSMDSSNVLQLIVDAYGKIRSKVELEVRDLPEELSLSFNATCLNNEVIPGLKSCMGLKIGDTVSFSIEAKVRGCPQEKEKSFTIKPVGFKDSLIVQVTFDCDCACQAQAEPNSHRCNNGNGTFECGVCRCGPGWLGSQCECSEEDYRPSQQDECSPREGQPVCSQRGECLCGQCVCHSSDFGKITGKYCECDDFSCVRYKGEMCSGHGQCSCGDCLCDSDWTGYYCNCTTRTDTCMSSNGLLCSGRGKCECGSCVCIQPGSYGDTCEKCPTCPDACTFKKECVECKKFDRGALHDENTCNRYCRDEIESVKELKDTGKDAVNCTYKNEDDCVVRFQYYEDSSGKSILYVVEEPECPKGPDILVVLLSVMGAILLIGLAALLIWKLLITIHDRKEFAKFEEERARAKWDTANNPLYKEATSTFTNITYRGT
Sequence of Integrin alpha-IIb/beta-3 (P08514 32-887 limits assumed): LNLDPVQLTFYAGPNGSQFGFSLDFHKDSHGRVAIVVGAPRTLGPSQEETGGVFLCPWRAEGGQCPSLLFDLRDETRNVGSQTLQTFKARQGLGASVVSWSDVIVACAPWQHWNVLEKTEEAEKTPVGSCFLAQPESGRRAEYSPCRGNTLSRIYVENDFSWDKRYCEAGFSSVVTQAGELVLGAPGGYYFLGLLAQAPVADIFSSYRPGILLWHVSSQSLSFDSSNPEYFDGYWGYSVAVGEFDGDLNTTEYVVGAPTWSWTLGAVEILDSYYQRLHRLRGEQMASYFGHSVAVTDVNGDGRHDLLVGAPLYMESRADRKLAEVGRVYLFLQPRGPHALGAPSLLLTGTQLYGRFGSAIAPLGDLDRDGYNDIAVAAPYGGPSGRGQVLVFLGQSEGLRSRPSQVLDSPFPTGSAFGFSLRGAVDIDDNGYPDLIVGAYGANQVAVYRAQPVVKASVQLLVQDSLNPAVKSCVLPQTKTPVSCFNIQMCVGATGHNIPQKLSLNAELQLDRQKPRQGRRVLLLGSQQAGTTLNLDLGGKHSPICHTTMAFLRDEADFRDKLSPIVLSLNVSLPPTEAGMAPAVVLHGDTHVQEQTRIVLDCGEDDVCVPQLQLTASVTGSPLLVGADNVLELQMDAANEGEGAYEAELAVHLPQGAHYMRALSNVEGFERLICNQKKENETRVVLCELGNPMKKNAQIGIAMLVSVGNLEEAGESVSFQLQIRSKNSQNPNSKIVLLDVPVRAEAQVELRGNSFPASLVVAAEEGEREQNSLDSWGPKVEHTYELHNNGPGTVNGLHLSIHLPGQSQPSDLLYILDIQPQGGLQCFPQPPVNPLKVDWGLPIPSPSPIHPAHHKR
Sequence of Integrin alpha-IIb/beta-3 (P08514 891-1039 limits assumed): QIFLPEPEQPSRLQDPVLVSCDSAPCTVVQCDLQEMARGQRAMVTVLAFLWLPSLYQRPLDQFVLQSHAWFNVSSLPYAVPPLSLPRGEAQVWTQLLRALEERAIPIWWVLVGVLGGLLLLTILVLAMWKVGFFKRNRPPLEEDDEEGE

For this experiment, the target named is Integrin alpha-IIb/beta-3 (Homo sapiens, UniProt P08514+P05106). As to the kind of experiment: In vitro inhibition of ADP-induced (2.5 uM) human platelet aggregation. The essentials:
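Human PRP from citrated blood (0.38% final) of unmedicated donors, spun 1000g 10 min; compound added in DMSO (0.01% final) 1 min before 2.5 μM ADP. Aggregation by Born method, measured as maximum curve height; percent inhibition calculated against vehicle-alone aggregation.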
In turn, `CC(C)(C(=O)O)N1CCC(Nc2nc(-c3ccc(C(=N)N)cc3)cs2)CC1` [2-{4-[4-(4-Carbamimidoyl-phenyl)-thiazol-2-ylamino]-piperidin-1-yl}-2-methyl-propionic acid] showed an IC50 above 10000 nM.
As to `N=C(N)c1ccc(-c2csc(N(Cc3ccccc3)C3CCN(CC(=O)O)CC3)n2)cc1` [(4-{Benzyl-[4-(4-carbamimidoyl-phenyl)-thiazol-2-yl]-amino}-piperidin-1-yl)-acetic acid], the IC50 was 230 nM.
Compound `CN(c1nc(-c2ccc(C(=N)N)cc2)cs1)C1CCN(CC(=O)O)CC1` [(4-{[4-(4-carbamimidoyl-phenyl)-thiazol-2-yl]-methyl-amino}-piperidin-1-yl)-acetic acid] returned an IC50 of 160 nM.
In the case of `N=C(N)c1ccc(-c2csc(NC3CCN(CCC(=O)O)CC3)n2)cc1` [3-{4-[4-(4-carbamimidoyl-phenyl)-thiazol-2-ylamino]-piperidin-1-yl}-propionic acid], inhibition was half-maximal at 1800 nM (IC50).
The compound `N=C(N)c1ccc(-c2csc(N(CCC(=O)O)C3CCN(CC(=O)O)CC3)n2)cc1` [3-[[4-(4-Carbamimidoyl-phenyl)-thiazol-2-yl]-(1-carboxymethyl-piperidin-4-yl)-amino]-propionic acid] returned an IC50 of 46 nM.
Regarding `N=C(N)c1ccc(-c2csc(N(CC(=O)O)C3CCN(CC(=O)O)CC3)n2)cc1` [[[4-(4-Carbamimidoyl-phenyl)-thiazol-2-yl]-(1-carboxymethyl-piperidin-4-yl)-amino]-acetic acid], the midpoint of inhibition, the IC50, lay at 170 nM.
Consider `N=C(N)c1ccc(-c2csc(NC3CCN(CC(=O)O)CC3)n2)cc1` [{4-[4-(4-Carbamimidoyl-phenyl)-thiazol-2-ylamino]-piperidin-1-yl}-acetic acid], for which half-maximal inhibition (IC50) required 42 nM.
For `CC(C(=O)O)N1CCC(Nc2nc(-c3ccc(C(=N)N)cc3)cs2)CC1` (configuration not stated) [2-{4-[4-(4-carbamimidoyl-phenyl)-thiazol-2-ylamino]-piperidin-1-yl}-propionic acid] the value was 250 nM; for `N=C(N)c1ccc(-c2csc(NC3CCN(C(C(=O)O)c4ccccc4Cl)CC3)n2)cc1` (configuration not stated) [4-[4-(4-carbamimidoyl-phenyl)-thiazol-2-ylamino]-piperidin-1-yl}-(2-chloro-phenyl)-acetic acid], 6000 nM.
On to `COC(=O)CC(C(=O)O)N1CCC(Nc2nc(-c3ccc(C(=N)N)cc3)cs2)CC1` (configuration not stated) [2-{4-[4-(4-Carbamimidoyl-phenyl)-thiazol-2-ylamino]-piperidin-1-yl}-succinic acid 4-methyl ester], for which the IC50 turned out to be 85 nM.
Compound `N=C(N)c1ccc(-c2csc(NC3CCN(C(C(=O)O)c4ccccc4)CC3)n2)cc1` (configuration not stated) [{4-[4-(4-Carbamimidoyl-phenyl)-thiazol-2-ylamino]-piperidin-1-yl}-phenyl-acetic acid] displayed an IC50 of 65 nM.
Compound `N=C(N)c1ccc(-c2csc(N(CCCC(=O)O)C3CCN(CC(=O)O)CC3)n2)cc1` [4-[[4-(4-Carbamimidoyl-phenyl)-thiazol-2-yl]-(1-carboxymethyl-piperidin-4-yl)-amino]-butyric acid] registered an IC50 of 96 nM.

These data come from BindingDB's records for doi:10.1021/jm970240y (Sanofi Recherche, 1997).
